pIC50: −log10 of the molar value. The source made the active and inactive calls. No cut-off for these calls is given here.

This note sets out measurements from ChEMBL document CHEMBL1806428, “Design and synthesis of spiro derivatives of parthenin as novel anti-cancer agents” (Eur J Med Chem, 2011).

In data set [1] the test system is Ehrlich. In words: Antitumor activity against mouse EAC cells transplanted in ip dosed Swiss albino mouse assessed as tumor growth inhibition administered for 9 days. In kind it is functional, organism-based. In a few lines:
(§1)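 EAC ascites model: mice of the same sex, 20 ± 3 g, injected intraperitoneally with 1 × 10^7 cells from a donor bearing 8–10 day old ascites tumor (day 0). Randomised the next day, 7 per test group and 10 controls. Doses were suspended in 1% gum acacia and given i.p. for nine consecutive days; controls received saline 0.2 mL i.p. On day 12, ascitic fluid volume and tumor cell count were measured, and % inhibition was calculated from cell number versus control.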

Data set [2] is described as follows: Antitumor activity against mouse Ehrlich Ascites tumor xenografted in Swiss albino mouse assessed as decrease in tumor weight at 10 mg/kg, ip administered for 9 days (reference value: 1708+/-51.07 mg). Conditions: route intraperitoneal. In kind it is functional.
The subject of data set [3] is Mus musculus. The data set can be described thus: Toxicity in Swiss albino mouse model of Ehrlich Ascites tumor assessed as mortality at 25 mg/kg, ip administered for 9 days measured on fourth day. The class given is organism-based. As to conditions: in vivo, 216 h. Details: dose 25 mg/kg, route intraperitoneal.
The subject of data set [4] is Mus musculus. In words: Toxicity in Swiss albino mouse transplanted with EAC cells assessed as mortality at 50 mg/kg, ip administered for 9 days measured on day 2nd. The class given is organism-based, Ehrlich. Details: dose 50 mg/kg, route intraperitoneal. As to conditions: in vivo, 216 h. In a few lines: as §1
The test system of data set [5] is Ehrlich. The data set can be described thus: Antitumor activity against mouse EAC cells transplanted in Swiss albino mouse assessed as decrease in tumor cells in ascetic fluid at 10 mg/kg, ip administered for 9 days (reference value: 4.57+/-0.39 mL). Details: dose 10 mg/kg. In kind it is functional, organism-based. The essentials:
as §1

Data set [6] has as its system Mus musculus. In words: Toxicity in Swiss albino mouse transplanted with mouse EAC cells assessed as mortality at 50 mg/kg, ip administered for 9 days measured on day 3rd. In kind it is organism-based, Ehrlich. Also on record: dose 50 mg/kg, route intraperitoneal. As to conditions: in vivo, 216 h. The essentials:
as §1

Data set [7] can be described thus: Antitumor activity against mouse EAC cells transplanted in Swiss albino mouse assessed as decrease in astic fluid volume at 10 mg/kg, ip administered for 9 days (reference value: 4.57+/-0.39 mL). In kind it is functional, Ehrlich. Conditions: route intraperitoneal. In a few lines:
as §1

Data set [8] relates to SW-620. The data set can be described thus: Cytotoxicity against human SW620 cells assessed as cell growth after 48 hrs by sulforhodamine B assay. In kind it is functional, cell-based. As to conditions: Homo sapiens, SW-620, 48 h. In a few lines: (§2)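 Log-phase cells seeded at 10^4/well and allowed to attach for 24 h at 37 °C, 5% CO2. Exposed for 48 h to 0.1–100 (1:10 serial dilutions), four replicate wells per condition. Fixed with cold 50% TCA for 1 h at 4 °C, stained with sulforhodamine B, dye dissolved in Tris, OD read at 540 nm. Blank-subtracted growth expressed relative to untreated cells (100%); IC50 reported.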

Data set [9] can be described thus: Antitumor activity against mouse EAC cells transplanted in Swiss albino mouse assessed as tumor growth inhibition at 10 mg/kg, ip administered for 9 days (reference value: 4.57+/-0.39 mL). As to conditions: Ehrlich, 216 h, route intraperitoneal, read-out: GI. In kind it is functional. The essentials: as §1
Data set [10] deals with Mus musculus. In words: Toxicity in Swiss albino mouse transplanted with mouse EAC cells assessed as mortality at 25 mg/kg, ip administered for 9 days measured on day 2nd. Details: dose 25 mg/kg, route intraperitoneal. Conditions: in vivo, 216 h. The class given is organism-based, Ehrlich. The essentials: as §1
Data set [11] relates to Mus musculus. The data set can be described thus: Toxicity in ip dosed Swiss albino mouse transplanted with mouse EAC cells assessed as mortality administered for 9 days. In kind it is organism-based, Ehrlich. Conditions: in vivo, 216 h. The essentials: as §1
The next data set relates to DU-145. In words: Cytotoxicity against human DU145 cells assessed as cell growth after 48 hrs by sulforhodamine B assay. As to conditions: Homo sapiens, DU-145, 48 h. In kind it is functional, cell-based. The essentials: as §2
Data set [12] relates to Mus musculus. In words: Toxicity in Swiss albino mouse model of Ehrlich Ascites tumor assessed as mortality at 50 mg/kg, ip administered for 9 days measured on second day. As to conditions: in vivo, 216 h. The class given is organism-based. Also on record: dose 50 mg/kg, route intraperitoneal.
Data set [13] is described as follows: Antitumor activity against mouse Ehrlich Ascites tumor xenografted in Swiss albino mouse assessed as tumor growth inhibition at 10 mg/kg, ip administered for 9 days measured on day 13. In kind it is functional. Conditions: route intraperitoneal, read-out: GI.
Data set [14] deals with Mus musculus. The data set can be described thus: Toxicity in Swiss albino mouse transplanted with EAC cells assessed as mortality at 25 mg/kg, ip administered for 9 days measured on day 4th. The class given is organism-based, Ehrlich. Also on record: dose 25 mg/kg, route intraperitoneal. As to conditions: in vivo, 216 h. In a few lines:
as §1

Another data set relates to PC-3. The data set can be described thus: Cytotoxicity against human PC3 cells assessed as cell growth after 48 hrs by sulforhodamine B assay. The class given is functional, cell-based. As to conditions: Homo sapiens, PC-3, 48 h. The essentials: as §2
For orientation: In SRB staining, fixed cells bind dye roughly in proportion to their protein.

Data set [15] relates to SW-620. The data set can be described thus: Induction of apoptosis in human SW620 cells assessed as DNA fragmentation at 5 uM after 6 hrs by gel electrophoresis. The class given is functional, cell-based.
Data set [16] concerns SW-620. In words: Cell cycle arrest in human SW620 cells assessed as increase in sub-G1 DNA content at 5 uM after 24 hrs using propidium iodide staining by flow cytometry (reference value: 3.45%). In kind it is functional.
Data set [17] in a line: Partition coefficient, log P of the compound. Conditions: octanol/water. In kind it is physicochemical.
A short description of data set [18]: Antitumor activity against mouse Ehrlich Ascites tumor xenografted in Swiss albino mouse assessed as decrease in tumor weight at 20 mg/kg, ip administered for 9 days (reference value: 1708+/-51.07 mg). The class given is functional. Conditions: route intraperitoneal.
Data set [19] in a line: Antitumor activity against mouse Ehrlich Ascites tumor xenografted in Swiss albino mouse assessed as tumor growth inhibition at 20 mg/kg, ip administered for 9 days measured on day 13. In kind it is functional. Conditions: route intraperitoneal, read-out: GI.

As usually defined, the pIC50 is the IC50 on a negative log10 scale, so that one unit is a factor of ten. Consider `C=C1C(=O)O[C@@H]2[C@H]1CC[C@H](C)[C@]1(O)C=CC(=O)[C@@]21C` [PARTHENIN], for which the “growth inhibition (GI)” value in the data set with Ehrlich [1] was “Dose-dependent effect”. Moreover, the Activity in data set [2] is 1542.86 mg; in the data set on Mus musculus [3], “Toxic”; with Mus musculus [4], “Toxic”; with Mus musculus [6], “Toxic”; in data set [7], 3.92 mL; in the data set on Mus musculus [10] it was “Toxic”. In addition, the Activity entry with Mus musculus [11], in the data set with Mus musculus [12] and with Mus musculus [14] was “Toxic” throughout. For the same molecule, in the data set on Ehrlich [5], the result was Active. Further, the pIC50 in the data set with SW-620 [8] was 4.41; in the data set on DU-145, 4.51; in the data set with PC-3 it was 4.39. Moreover, the inhibition in vivo at 10 mg/kg in data set [9] worked out at 12%; in data set [13] it was 9.69%.

As for `CC[C@@]1(O)C(=O)OCc2c1cc1n(c2=O)Cc2cc3ccccc3nc2-1` [CAMPTOTHECIN], the result in the data set on SW-620 [15] was Active. Moreover, the Activity in the data set on SW-620 [16] amounted to 60%.

As a reminder, the logP is a log measure of how a compound divides between an organic and an aqueous phase. Low values mean a more hydrophilic compound, high ones a more lipophilic compound. In the case of `C[C@H]1CC[C@@H]2[C@@H](OC(=O)[C@]23CC(c2ccccc2F)=NO3)[C@]2(C)C(=O)C=C[C@@]12O`, the pIC50 with SW-620 [8] is 4.96; in the data set on DU-145 it was 4.62; in the data set on PC-3, 5.09. The logP in data set [17] turned out to be 1.57.

In the case of `O=c1[nH]cc(F)c(=O)[nH]1` [FLUOROURACIL], the Activity in [18] is given as 832.28 mg. Moreover, in data set [19], the inhibition in vivo at 20 mg/kg was 51.3%.

With `COc1ccccc1N1C[C@]12C(=O)O[C@@H]1[C@H]2CC[C@H](C)[C@]2(O)C=CC(=O)[C@@]12C`, the pIC50 with SW-620 [8] is 4.33; with DU-145, 4.57; in the data set with PC-3, 4.28. In data set [17], this molecule gave a log partition coefficient (logP) of 1.41.

Take `C[C@H]1CC[C@@H]2[C@@H](OC(=O)[C@]23CC(c2ccc(F)cc2)=NO3)[C@]2(C)C(=O)C=C[C@@]12O`: the negative-log IC50 (pIC50) with SW-620 [8] is 5.44; in the data set with DU-145, 4.89; in the data set with PC-3, 4.57. The logP in [17] was 1.57.

As for `Cc1cccc(N2C[C@]23C(=O)O[C@@H]2[C@H]3CC[C@H](C)[C@]3(O)C=CC(=O)[C@@]23C)c1`, the figures for the pIC50 in the data set on SW-620 [8], with DU-145 and in the data set with PC-3 were 4.82, 4.20 and 4.21, respectively. In [17], this molecule yielded a lipophilicity (logP) of 1.83.

Consider `COC(=O)c1cccc(N2C[C@]23C(=O)O[C@@H]2[C@H]3CC[C@H](C)[C@]3(O)C=CC(=O)[C@@]23C)c1`, for which the pIC50 in the data set with SW-620 [8] was 4.52; in the data set on DU-145 it was 4.73; with PC-3, 5.00. This molecule also gave a logP in [17] of 1.52.

As for `Cc1ccc(C2=NO[C@]3(C2)C(=O)O[C@@H]2[C@H]3CC[C@H](C)[C@]3(O)C=CC(=O)[C@@]23C)cc1`, the pIC50 in the data set with SW-620 [8] was 5.60; with DU-145, 4.85; with PC-3, 4.85. Moreover, in data set [17], the logP is 1.86.
